Measured values published in ChEMBL document CHEMBL3792331, “Identification and synthesis of potent and selective pyridyl-isoxazole based agonists of sphingosine-1-phosphate 1 (S1P1)” (Bioorg Med Chem Lett, 2016).

Key:
CHO = experiment: Selectivity index, ratio of EC50 for agonist activity at human S1P5 receptor to EC50 for agonist activity at human S1P1 receptor expressed in CHO cell membranes; assay type: cell-based
[1] = biological target: Sphingosine 1-phosphate receptor 3 (Homo sapiens, UniProt Q99500); experiment: Agonist activity at human S1P3 receptor expressed in EDG3-Ga15-bla HEK293T cell membranes assessed as stimulation of [35S]GTPgamma binding incubated for 45 mins by liquid scintillation counting method; design: species or system HEK-293T
Sequence of Sphingosine 1-phosphate receptor 3 (Q99500 whole entry): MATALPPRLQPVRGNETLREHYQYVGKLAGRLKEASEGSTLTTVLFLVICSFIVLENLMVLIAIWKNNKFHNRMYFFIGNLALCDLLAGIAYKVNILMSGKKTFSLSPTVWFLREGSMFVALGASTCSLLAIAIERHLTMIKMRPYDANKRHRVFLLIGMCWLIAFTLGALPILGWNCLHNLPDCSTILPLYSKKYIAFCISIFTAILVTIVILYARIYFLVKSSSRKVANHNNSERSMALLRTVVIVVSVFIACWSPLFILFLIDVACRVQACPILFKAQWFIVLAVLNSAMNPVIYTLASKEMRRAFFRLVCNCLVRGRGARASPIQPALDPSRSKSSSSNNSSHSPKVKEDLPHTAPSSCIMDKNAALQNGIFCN
Procedure, shortened: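 Membranes from S1P1/CHO cells (S1P1) or EDG3-Ga15-bla HEK293T cells (S1P3), final protein […], with 3-fold compound dilutions. Buffer: 20 mM HEPES pH 7.5, 10 mM MgCl2, 150 mM NaCl, 1 mM EGTA, 1 mM DTT, GDP, 0.1% fatty acid free BSA, saponin. [35S]GTP 0.2 nM final. Room temperature, 45 min. Filtered, washed with water, dried 60 °C. EC50 taken at 50% of each compound's Ymax.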

[2] = Oral bioavailability in cynomolgus monkey at 1 mg/kg; assay type: ADME, organism-based, Macaca fascicularis; settings: in vivo
[3] = Protein binding in monkey plasma; assay type: ADME, cell-free, Macaca mulatta; settings: rhesus monkey, read-out: PPB (converted)
[4] = Selectivity index, ratio of EC50 for agonist activity at human S1P3 receptor expressed in EDG3-Ga15-bla HEK293T cell membranes to EC50 for agonist activity at human S1P1 receptor expressed in CHO cell membranes; assay type: cell-based
Procedure, shortened: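 S1P3/S1P1 ratio of GTPγ[35S] EC50s. Membranes from EDG3-Ga15-bla HEK293T (S1P3) or S1P1/CHO cells, […], 0.2 nM final [35S]GTP. HEPES pH 7.5 buffer with MgCl2, NaCl, EGTA, DTT, GDP, BSA and saponin. 45 min at room temperature, filtration read-out. Each EC50 taken at 50% of the compound's own Ymax.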

[5] = Clearance in rat at 2 mg/kg, iv; assay type: ADME, organism-based; settings: in vivo
[6] = Protein binding in dog plasma; assay type: ADME, cell-free, Canis lupus familiaris; settings: read-out: PPB (converted)
Liver microsome [7] = experiment: Stability in rat liver microsomes assessed as compound remaining; assay type: ADME
Canis familiaris [8] = experiment: Ratio of Cmax to Cmin in dog at 1 mg/kg, po; assay type: ADME, organism-based, Canis lupus familiaris; settings: in vivo
Rattus norvegicus [9] = experiment: Reduction in circulating lymphocytes in Lewis rat at 1 mg/kg, po after 4 hrs; assay type: functional
Procedure, shortened: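 Healthy Lewis rats dosed orally with test article as solution or suspension in vehicle, or vehicle alone. Blood drawn at 4 h and 24 h. Circulating lymphocyte percentage measured by hematology analyzer, expressed as reduction versus the vehicle group. Group average, n = 3–4.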

Cynomolgus monkey [10] = experiment: Clearance in cynomolgus monkey at 1 mg/kg, iv relative to hepatic blood flow; assay type: ADME, organism-based, Macaca fascicularis, Liver; settings: in vivo
Rattus norvegicus [11] = experiment: Anti-inflammatory activity in Lewis rat complete Freund's adjuvant-induced arthritis model of human rheumatoid arthritis assessed as reduction in hind paw swelling at 0.5 and 3 mg/kg, po QD for 21 days starting at day 0 by plethysmometry; assay type: functional, organism-based
Procedure, shortened: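 Male Lewis rats given complete Freund's adjuvant with heat-killed Mycobacterium butyricum subcutaneously at the tail base. Dosed orally once daily for 21 days from day 0. Hind paw volume measured by water displacement plethysmometry at baseline and over three weeks; increase above baseline calculated. Compared with vehicle, p<0.05.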

[12] = Half life in cynomolgus monkey at 1 mg/kg, iv; assay type: ADME, organism-based, Macaca fascicularis; settings: in vivo
Cytochrome P450 3A4 = Cytochrome P450 3A4 (Homo sapiens, UniProt P08684); experiment: Inhibition of CYP3A4 (unknown origin); assay type: ADME
Sequence of Cytochrome P450 3A4 (P08684 whole entry): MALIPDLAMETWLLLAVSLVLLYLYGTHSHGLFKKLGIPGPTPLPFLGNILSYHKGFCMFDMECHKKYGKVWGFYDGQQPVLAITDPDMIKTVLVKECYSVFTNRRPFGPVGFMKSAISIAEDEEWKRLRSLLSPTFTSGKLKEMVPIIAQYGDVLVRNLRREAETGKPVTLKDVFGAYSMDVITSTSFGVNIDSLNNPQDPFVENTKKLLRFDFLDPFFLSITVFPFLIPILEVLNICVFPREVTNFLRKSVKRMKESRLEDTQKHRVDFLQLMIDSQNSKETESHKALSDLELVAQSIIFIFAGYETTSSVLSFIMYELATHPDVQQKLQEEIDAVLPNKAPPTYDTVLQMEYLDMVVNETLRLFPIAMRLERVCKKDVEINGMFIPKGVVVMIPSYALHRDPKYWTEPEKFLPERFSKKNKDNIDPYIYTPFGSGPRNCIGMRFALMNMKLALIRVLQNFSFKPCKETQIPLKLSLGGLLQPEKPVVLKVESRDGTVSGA

[13] = Stability in mouse liver microsomes assessed as compound remaining; assay type: ADME
hERG (KCNH2) = hERG (KCNH2) (Homo sapiens, UniProt Q12809); experiment: Inhibition of human ERG at 30 uM by patch clamp assay
Sequence of hERG (KCNH2) (Q12809 whole entry): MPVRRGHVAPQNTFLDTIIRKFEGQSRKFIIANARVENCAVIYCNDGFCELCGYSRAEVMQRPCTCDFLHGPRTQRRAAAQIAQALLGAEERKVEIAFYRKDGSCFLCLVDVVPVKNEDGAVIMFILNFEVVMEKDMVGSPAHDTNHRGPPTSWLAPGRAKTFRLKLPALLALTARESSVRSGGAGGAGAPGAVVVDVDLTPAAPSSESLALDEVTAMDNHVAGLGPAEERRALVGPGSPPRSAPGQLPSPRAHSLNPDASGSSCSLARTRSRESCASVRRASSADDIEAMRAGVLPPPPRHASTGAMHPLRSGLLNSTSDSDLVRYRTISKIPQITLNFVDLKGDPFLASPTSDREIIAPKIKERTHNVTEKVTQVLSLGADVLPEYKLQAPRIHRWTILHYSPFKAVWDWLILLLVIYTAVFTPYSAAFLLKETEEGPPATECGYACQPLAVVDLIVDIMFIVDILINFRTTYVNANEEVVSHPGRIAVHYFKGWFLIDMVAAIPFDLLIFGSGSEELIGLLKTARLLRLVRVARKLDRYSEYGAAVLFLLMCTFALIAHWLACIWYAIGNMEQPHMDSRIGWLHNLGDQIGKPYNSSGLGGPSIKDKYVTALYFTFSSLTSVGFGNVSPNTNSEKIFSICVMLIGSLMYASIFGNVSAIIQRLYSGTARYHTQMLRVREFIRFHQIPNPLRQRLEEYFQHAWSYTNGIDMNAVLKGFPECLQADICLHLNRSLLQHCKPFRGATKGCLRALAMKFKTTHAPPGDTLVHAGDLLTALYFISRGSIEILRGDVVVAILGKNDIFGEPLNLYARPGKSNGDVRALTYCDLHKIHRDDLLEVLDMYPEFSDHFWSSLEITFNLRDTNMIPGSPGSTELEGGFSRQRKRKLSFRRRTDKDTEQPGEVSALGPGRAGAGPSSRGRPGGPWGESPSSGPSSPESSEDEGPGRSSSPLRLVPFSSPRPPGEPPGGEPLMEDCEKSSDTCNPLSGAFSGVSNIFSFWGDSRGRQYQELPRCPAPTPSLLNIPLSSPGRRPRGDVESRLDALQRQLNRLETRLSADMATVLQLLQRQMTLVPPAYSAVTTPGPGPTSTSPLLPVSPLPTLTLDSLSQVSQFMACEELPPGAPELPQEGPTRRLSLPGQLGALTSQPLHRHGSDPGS

[14] = Half life in dog at 1 mg/kg, iv; assay type: ADME, organism-based, Canis lupus familiaris; settings: in vivo
Cytochrome P450 2D6 = Cytochrome P450 2D6 (Homo sapiens, UniProt P10635); experiment: Inhibition of CYP2D6 (unknown origin); assay type: ADME
Sequence of Cytochrome P450 2D6 (P10635 whole entry): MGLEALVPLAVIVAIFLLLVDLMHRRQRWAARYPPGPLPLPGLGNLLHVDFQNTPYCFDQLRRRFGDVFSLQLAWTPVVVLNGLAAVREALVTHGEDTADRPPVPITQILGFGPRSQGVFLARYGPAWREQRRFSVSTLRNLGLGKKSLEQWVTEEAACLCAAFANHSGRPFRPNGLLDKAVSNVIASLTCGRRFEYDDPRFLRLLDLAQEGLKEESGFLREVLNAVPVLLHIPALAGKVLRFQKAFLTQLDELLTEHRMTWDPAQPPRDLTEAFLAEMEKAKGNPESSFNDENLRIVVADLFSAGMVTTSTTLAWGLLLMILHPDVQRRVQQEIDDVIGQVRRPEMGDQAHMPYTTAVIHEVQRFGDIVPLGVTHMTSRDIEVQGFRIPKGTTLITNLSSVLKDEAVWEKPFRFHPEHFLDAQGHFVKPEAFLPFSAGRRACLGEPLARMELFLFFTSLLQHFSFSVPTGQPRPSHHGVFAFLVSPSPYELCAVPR

Cytochrome P450 1A2 = biological target: T1, Cytochrome P450 1A2 (Homo sapiens, UniProt P05177); experiment: Inhibition of CYP1A2 (unknown origin); assay type: ADME
T1 sequence (P05177 whole entry): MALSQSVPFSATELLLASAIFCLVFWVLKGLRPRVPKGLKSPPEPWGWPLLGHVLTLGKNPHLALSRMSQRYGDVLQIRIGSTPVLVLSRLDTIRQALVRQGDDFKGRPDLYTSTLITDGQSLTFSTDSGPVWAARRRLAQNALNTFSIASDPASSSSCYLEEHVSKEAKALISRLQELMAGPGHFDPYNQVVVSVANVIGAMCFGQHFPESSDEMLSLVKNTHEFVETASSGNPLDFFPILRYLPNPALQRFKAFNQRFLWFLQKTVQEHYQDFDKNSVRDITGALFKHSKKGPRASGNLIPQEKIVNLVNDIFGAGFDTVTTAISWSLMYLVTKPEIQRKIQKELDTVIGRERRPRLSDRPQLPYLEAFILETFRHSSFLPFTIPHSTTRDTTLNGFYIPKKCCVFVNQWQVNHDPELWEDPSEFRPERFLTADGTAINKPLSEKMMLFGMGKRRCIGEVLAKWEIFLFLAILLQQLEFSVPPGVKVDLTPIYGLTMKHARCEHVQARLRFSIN

[15] = Oral bioavailability in rat at 5 mg/kg; assay type: ADME, organism-based; settings: in vivo
[16] = Protein binding in human plasma; assay type: ADME, cell-free; settings: read-out: PPB (converted)
Canis familiaris [17] = experiment: Clearance in dog at 1 mg/kg, iv relative to hepatic blood flow; assay type: ADME, organism-based, Canis lupus familiaris, Liver; settings: in vivo
Liver microsome [18] = experiment: Stability in human liver microsomes assessed as compound remaining; assay type: ADME
Salmonella typhimurium = experiment: Mutagenicity in Salmonella typhimurium; assay type: toxicity, organism-based; settings: salmonella enterica subsp. enterica serovar typhimurium
Mus musculus = experiment: Clearance in mouse at 2 mg/kg, iv relative to hepatic blood flow; assay type: ADME, organism-based, Liver; settings: in vivo
Rattus norvegicus [19] = experiment: Clearance in rat at 2 mg/kg, iv relative to hepatic blood flow; assay type: ADME, organism-based, Liver; settings: in vivo
Cytochrome P450 2C19 = Cytochrome P450 2C19 (Homo sapiens, UniProt P33261); experiment: Inhibition of CYP2C19 (unknown origin); assay type: ADME
Sequence of Cytochrome P450 2C19 (P33261 whole entry): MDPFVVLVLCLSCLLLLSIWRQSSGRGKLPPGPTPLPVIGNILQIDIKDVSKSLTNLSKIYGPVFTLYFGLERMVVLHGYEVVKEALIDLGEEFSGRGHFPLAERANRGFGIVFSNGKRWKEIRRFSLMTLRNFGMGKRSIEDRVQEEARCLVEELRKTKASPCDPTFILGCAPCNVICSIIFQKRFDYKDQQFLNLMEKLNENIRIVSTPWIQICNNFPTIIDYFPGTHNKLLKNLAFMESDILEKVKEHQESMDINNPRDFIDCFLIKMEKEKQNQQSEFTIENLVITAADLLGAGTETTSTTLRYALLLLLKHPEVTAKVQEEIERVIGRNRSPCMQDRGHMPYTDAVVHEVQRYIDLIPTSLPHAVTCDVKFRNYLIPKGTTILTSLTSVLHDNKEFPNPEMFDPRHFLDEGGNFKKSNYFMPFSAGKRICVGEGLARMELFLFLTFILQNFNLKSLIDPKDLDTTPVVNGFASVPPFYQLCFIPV

Cynomolgus monkey [20] = experiment: Ratio of Cmax to Cmin in cynomolgus monkey at 1 mg/kg, po; assay type: ADME, organism-based, Macaca fascicularis; settings: in vivo

O=C(O)C1CN(Cc2ccc(-c3noc(-c4onc(-c5ccccn5)c4C(F)(F)F)n3)cc2)C1
Ratio EC50 (CHO): 3.2 | EC50 [1]: 2.9 µM | bioavailability [2]: 12% | fraction unbound [3]: 0.065 | Ratio EC50 [4]: 4100 | clearance [5]: 0.06 L/h/kg | fraction unbound [6]: 0.274 | Stability (Liver microsome [7]): 100% | Ratio (Canis familiaris [8]): 7.4 | inhibition in vivo at 1 mg/kg (Rattus norvegicus [9]): 85% | CL (Cynomolgus monkey [10]): 32% | Activity (Rattus norvegicus [11]): Dose-dependent effect | half-life [12]: 1.1 h | IC50 (Cytochrome P450 3A4): > 40 µM | Stability [13]: 100% | inhibition at 30 µM (hERG (KCNH2)): 34% | half-life [14]: 6.1 h | IC50 (Cytochrome P450 2D6): > 40 µM | IC50 (Cytochrome P450 1A2): > 40 µM | bioavailability [15]: 100% | fraction unbound [16]: 0.005 | CL (Canis familiaris [17]): 8.4% | Stability (Liver microsome [18]): 88% | Activity (Salmonella typhimurium): Non-toxic | CL (Mus musculus): < 1% | CL (Rattus norvegicus [19]): 1.4% | IC50 (Cytochrome P450 2C19): > 40 µM | Ratio (Cynomolgus monkey [20]): > 400
